pIC50: −log10 of the molar value.
Assays:
[1] = Half life in DMEM medium at 5 uM in absence of 5% FBS by HPLC method; assay type: physicochemical
Method in brief: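 Compound diluted from DMSO stock to 5 µM final in DMEM (pH 7.5) and held at 37 °C under 5% CO2. Aliquots taken at intervals and quenched with pH 2.0 phosphate buffer. Remaining β-lactone quantified by C18 HPLC integration against initial compound. Run in triplicate.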

[2] = Half life in DMEM medium at 5 uM in presence of 5% FBS by HPLC method; assay type: physicochemical; conditions: cattle
Method in brief: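 Compound at 5 µM final in DMEM with 5% FBS at 37 °C, 5% CO2. Aliquots quenched with pH 2.0 phosphate buffer plus acetonitrile and vortexed to precipitate serum protein. Clear supernatant analysed by C18 HPLC as % β-lactone remaining versus initial. Triplicate.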

Fatty acid synthase [3] = biological target: T1, Fatty acid synthase (Homo sapiens, UniProt P49327); test: Inhibition of human FAS thioster domain preincubated for 30 mins followed by 4-methylumbelliferyl heptanoate substrate addition measured every 5 mins for 60 mins by fluorescence assay
Target sequence in this assay (P49327 whole entry, the tested form may be a part): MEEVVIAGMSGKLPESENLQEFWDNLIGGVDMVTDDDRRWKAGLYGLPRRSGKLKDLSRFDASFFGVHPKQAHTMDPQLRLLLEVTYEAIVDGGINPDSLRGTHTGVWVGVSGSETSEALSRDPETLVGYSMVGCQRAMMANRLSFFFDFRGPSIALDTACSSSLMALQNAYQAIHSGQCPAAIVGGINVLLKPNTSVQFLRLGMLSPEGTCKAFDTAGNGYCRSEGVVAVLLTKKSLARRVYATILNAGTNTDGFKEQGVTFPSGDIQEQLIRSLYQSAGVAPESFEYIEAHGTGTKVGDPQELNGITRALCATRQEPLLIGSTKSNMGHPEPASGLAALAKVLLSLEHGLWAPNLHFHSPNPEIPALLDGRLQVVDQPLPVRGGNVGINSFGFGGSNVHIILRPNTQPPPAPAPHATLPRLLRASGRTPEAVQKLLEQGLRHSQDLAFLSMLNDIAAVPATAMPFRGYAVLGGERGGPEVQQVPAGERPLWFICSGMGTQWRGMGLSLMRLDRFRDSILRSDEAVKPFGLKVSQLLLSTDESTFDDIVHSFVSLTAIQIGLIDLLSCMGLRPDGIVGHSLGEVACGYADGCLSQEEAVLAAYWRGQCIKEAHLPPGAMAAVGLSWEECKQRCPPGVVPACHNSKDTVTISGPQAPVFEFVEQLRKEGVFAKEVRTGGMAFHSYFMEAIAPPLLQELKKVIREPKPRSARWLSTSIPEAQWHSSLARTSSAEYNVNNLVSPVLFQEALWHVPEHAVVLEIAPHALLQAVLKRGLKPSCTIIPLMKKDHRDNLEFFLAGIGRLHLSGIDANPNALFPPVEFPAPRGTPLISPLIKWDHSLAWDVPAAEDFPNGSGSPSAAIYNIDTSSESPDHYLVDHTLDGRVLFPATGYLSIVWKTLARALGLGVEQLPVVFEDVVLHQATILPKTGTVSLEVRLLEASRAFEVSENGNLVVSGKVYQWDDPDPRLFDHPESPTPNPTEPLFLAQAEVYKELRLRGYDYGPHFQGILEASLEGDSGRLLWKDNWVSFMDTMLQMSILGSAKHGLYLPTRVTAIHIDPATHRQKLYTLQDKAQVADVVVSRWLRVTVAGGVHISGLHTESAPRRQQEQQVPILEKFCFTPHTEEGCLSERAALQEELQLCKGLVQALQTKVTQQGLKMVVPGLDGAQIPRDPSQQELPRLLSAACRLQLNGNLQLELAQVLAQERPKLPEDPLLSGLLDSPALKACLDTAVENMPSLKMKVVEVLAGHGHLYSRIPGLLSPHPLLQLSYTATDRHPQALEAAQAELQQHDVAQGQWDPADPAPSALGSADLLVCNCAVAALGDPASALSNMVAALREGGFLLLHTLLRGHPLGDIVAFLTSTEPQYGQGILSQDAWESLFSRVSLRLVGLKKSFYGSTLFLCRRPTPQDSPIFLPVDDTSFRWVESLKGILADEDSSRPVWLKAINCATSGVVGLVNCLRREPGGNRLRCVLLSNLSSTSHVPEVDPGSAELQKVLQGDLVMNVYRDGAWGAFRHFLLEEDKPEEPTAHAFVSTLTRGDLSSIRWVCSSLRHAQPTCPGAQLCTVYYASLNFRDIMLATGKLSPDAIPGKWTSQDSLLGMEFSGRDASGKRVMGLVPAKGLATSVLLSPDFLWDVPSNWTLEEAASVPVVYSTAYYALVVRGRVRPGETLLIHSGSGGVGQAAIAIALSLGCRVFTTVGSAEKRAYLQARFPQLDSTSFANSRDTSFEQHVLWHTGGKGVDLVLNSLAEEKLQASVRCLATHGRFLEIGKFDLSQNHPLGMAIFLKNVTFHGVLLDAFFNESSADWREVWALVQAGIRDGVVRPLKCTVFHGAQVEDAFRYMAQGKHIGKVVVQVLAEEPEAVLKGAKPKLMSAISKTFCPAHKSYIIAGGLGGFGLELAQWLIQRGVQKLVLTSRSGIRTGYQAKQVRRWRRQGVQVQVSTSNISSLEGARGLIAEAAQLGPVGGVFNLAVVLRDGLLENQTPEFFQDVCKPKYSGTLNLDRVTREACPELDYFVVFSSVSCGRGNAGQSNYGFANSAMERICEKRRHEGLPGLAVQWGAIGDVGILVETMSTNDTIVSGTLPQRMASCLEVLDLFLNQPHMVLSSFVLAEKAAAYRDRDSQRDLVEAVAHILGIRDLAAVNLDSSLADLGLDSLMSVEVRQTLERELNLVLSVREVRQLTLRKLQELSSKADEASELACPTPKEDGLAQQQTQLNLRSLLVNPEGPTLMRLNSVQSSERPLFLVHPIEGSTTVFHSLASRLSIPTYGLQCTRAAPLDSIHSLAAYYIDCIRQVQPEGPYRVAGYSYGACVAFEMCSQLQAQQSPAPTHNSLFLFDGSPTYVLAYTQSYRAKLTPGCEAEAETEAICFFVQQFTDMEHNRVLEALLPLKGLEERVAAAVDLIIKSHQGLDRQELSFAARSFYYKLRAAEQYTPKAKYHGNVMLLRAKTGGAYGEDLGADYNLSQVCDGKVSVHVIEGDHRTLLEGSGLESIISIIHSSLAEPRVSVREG

Fatty acid synthase [4] = biological target: T1, Fatty acid synthase; test: Inhibition of FAS thioster domain (unknown origin)
Method in brief: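 Human FAS-TE (500 nM) in 100 mM Tris-HCl, 50 mM NaCl, pH 7.4, preincubated 30 min at 37 °C with compound (0.32–100 µM and/or 0.08–10 µM final, DMSO). Reaction started with 4-methylumbelliferyl heptanoate. Fluorescence (350/450 nm) read every 5 min for 60 min, substrate-only background. IC50 by four-parameter fit; triplicate.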
Target sequence in this assay (P49327 whole entry, the tested form may be a part): as above

[5] = biological target: T2, Proteasome Macropain subunit MB1 (Homo sapiens, UniProt P28074); test: Inhibition of chymotrypsin-like activity of 20S proteasome in human red blood cells pretreated for 20 mins followed by Suc-Leu-Leu-Val-Tyr-AMC substrate addition by fluorescence assay; assay type: cell-based
T2 sequence (P28074 whole entry): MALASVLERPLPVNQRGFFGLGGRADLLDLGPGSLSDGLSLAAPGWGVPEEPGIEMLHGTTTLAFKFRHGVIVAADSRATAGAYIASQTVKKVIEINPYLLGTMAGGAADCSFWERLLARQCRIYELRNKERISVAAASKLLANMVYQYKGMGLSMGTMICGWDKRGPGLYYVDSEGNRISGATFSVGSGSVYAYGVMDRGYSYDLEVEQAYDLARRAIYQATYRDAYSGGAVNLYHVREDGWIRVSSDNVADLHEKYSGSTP
Method in brief: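 20S proteasome (50 ng) from human erythrocytes, preincubated 20 min at 37 °C in 20 mM Tris pH 7.5 with inhibitor series. AMC substrate then added: 10 µM Suc-LLVY for chymotrypsin-like, 20 µM Boc-LRR for trypsin-like, 20 µM Z-LLE for caspase-like. Hydrolysis followed at 360/460 nm for 600 s; the linear rate was fitted to a four-parameter curve for IC50. Triplicate.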

Fatty acid synthase [6] = biological target: T1, Fatty acid synthase; test: Competitive inhibition of human FAS thioster domain in MCF cells preincubated for 30 mins followed by TAMRA-N3 labelled (S)-4-ethynylbenzyl 2-((S)-2-(benzyloxycarbonylamino)-6-((2R,3S)-3-hexyl-4-oxooxetane-2-carboxamido)hexanamido)propanoate probe addition after 30 mins […]; assay type: cell-based
Method in brief: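 MCF-7 cells at 80–90% confluency in serum-free medium, pre-incubated 30 min at 37 °C with competitor (10 → 100 µM, 1–10-fold excess over probe; DMSO ≤0.1%). Alkyne probe then added at 10 µM final for 30 min. Cells lysed in NP-40/deoxycholate, protein normalized by BCA, clicked to TAMRA-N3 (CuSO4/TCEP/TBTA, 1–1.5 h RT), resolved by SDS-PAGE, read by in-gel fluorescence.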
Target sequence in this assay (P49327 whole entry, looked up, the tested form may be a part): as the sequence (P49327 whole entry, the tested form may be a part) above

HeLa = test: Cytotoxicity against human HeLa cells assessed as reduction in cell viability after 24 hrs by MTT assay; assay type: functional, cell-based
Method in brief: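 HeLa cells grown in DMEM with 10% FBS were seeded at 5000/well and left overnight. MTT was then added for 4 h, the formazan dissolved in DMSO and A570 read. IC50 came from dose-response curves; mean ± SEM of three independent experiments.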

CCCCCC[C@]1(C)C(=O)O[C@H]1C(=O)NCCCC[C@H](NC(=O)[C@H](C)NC(=O)OCc1ccccc1)C(=O)OCc1ccccc1
t1/2 [1]: 70 min | t1/2 [2]: 120 min | pIC50 (Fatty acid synthase [3]): 5.58

CC(C)C[C@@H]1C(=O)O[C@H]1C(=O)NCCC[C@H](NC(=O)[C@H](C)NC(=O)OCc1ccccc1)C(=O)OCc1ccccc1
pIC50 (Fatty acid synthase [4]): 5.40 to 6.80

CCCCCC[C@@H]1C(=O)O[C@H]1C(=O)NCCCC[C@H](NC(=O)[C@H](C)NC(=O)c1ccc(Br)cc1)C(=O)OCc1ccccc1
pIC50 (Fatty acid synthase [3]): 5.32

CCCCCC[C@@]1(C)C(=O)O[C@H]1C(=O)NCCCC[C@H](NC(=O)[C@H](C)NC(=O)OCc1ccccc1)C(=O)OCc1ccccc1
pIC50 (Fatty acid synthase [3]): 5.92

CCC[C@@H]1C(=O)O[C@H]1C(=O)NCCC[C@H](NC(=O)[C@H](C)NC(=O)OCc1ccccc1)C(=O)OCc1ccccc1
pIC50 (Fatty acid synthase [4]): 5.40 to 6.80

C#Cc1ccc(COC(=O)[C@H](C)NC(=O)[C@H](CCCCNC(=O)[C@@H]2OC(=O)[C@H]2CCCCCC)NC(=O)OCc2ccccc2)cc1
pIC50 [5]: 6.59 | pIC50 (Fatty acid synthase [3]): 5.40

CCCCCC[C@H]1C(=O)O[C@@H]1C(=O)NCCCC[C@H](NC(=O)OCc1ccccc1)C(=O)N[C@@H](C)C(=O)OCc1ccccc1
pIC50 [5]: 5.57 | pIC50 (Fatty acid synthase [3]): 4.90

CCCCCC[C@@]1(C)C(=O)O[C@@H]1C(=O)NCCCC[C@H](NC(=O)[C@H](C)NC(=O)OCc1ccccc1)C(=O)OCc1ccccc1
pIC50 (Fatty acid synthase [3]): 5.51

CCCCCCCCCCC[C@@H](C[C@@H]1OC(=O)[C@H]1CCCCCC)OC(=O)[C@H](CC(C)C)NC=O [ORLISTAT]
pIC50 [5]: < 4.00

CCCCCC[C@@H]1C(=O)O[C@H]1C(=O)NCCC[C@H](NC(=O)[C@H](C)NC(=O)OCc1ccccc1)C(=O)OCc1ccccc1
pIC50 (Fatty acid synthase [4]): 5.40 to 6.80 | pIC50 [5]: 6.15 | pIC50 (Fatty acid synthase [3]): 5.36

CCCCCC[C@@H]1C(=O)O[C@H]1C(=O)NCCCC[C@H](NC(=O)OCc1ccccc1)C(=O)N[C@@H](C)C(=O)OCc1ccccc1
inhibition (Fatty acid synthase [6]): Dose-dependent effect | pIC50 (HeLa): 4.34 | t1/2 [1]: 20 min | pIC50 [5]: 6.43 | t1/2 [2]: < 3 min | pIC50 (Fatty acid synthase [3]): 5.82

CCCCCC[C@@H]1C(=O)O[C@H]1C(=O)NCCCC[C@@H]1NC(=O)N([C@@H](C)C(=O)OCc2ccccc2)C1=O
pIC50 [5]: 6.29 | pIC50 (Fatty acid synthase [3]): 5.26

— ChEMBL document CHEMBL4020701, “A strategy for dual inhibition of the proteasome and fatty acid synthase with belactosin C-orlistat hybrids” (Bioorg Med Chem, 2017)
